Experimental data: ChEMBL document CHEMBL4613273, “Discovery of Aryl Formyl Piperidine Derivatives as Potent, Reversible, and Selective Monoacylglycerol Lipase Inhibitors” (J Med Chem, 2020)
Calls of active or inactive are those of the source. The calls are words filed in the database; no cut-off is given here.

Columns and labels:
[1] = Tmax in Sprague-Dawley rat brain at 10 mg/kg, ig measured over 5 to 720 mins post dose by LC-MS/MS analysis
[2] = AUC (0 to infinity) in Sprague-Dawley rat brain at 10 mg/kg, ig measured over 5 to 720 mins post dose by LC-MS/MS analysis; details: in vivo
[3] = target: T1, Monoglyceride lipase (Homo sapiens, UniProt Q99685); experiment: Inhibition of human recombinant MAGL pre-incubated for 5 mins before MAGL substrate addition and further incubated for 10 mins
T1 sequence (Q99685 whole entry): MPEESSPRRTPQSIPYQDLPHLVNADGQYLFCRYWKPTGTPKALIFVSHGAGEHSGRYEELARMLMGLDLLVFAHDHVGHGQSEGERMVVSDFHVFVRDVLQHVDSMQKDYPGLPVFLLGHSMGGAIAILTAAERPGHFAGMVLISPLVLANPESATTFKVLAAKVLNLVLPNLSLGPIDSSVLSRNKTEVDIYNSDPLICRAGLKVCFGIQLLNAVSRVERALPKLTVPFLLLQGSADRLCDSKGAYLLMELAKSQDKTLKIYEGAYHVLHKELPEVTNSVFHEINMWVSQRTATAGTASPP

[4] = AUC (0 to infinity) in Sprague-Dawley rat plasma at 10 mg/kg, ig measured over 1 to 300 mins post dose by LC-MS/MS analysis; format: ADME, organism-based; set-up: dose 10 mg/kg, route […], time infinity; details: in vivo, po
[5] = Bioavailability (0 to t) in Sprague-Dawley rat plasma at 10 mg/kg, ig measured over 1 to 300 mins post dose by LC-MS/MS analysis; format: ADME, organism-based; details: po
[6] = tested on: Mus musculus; experiment: Antidepressant activity in ICR mouse model of reserpine-induced depression assessed as reduction in autonomous movement at 4 to 16 mg/kg, sc for 6 days followed by reserpine injection 2 hrs after last compound dose and measured after 2 hrs; format: functional, organism-based
Method in brief: (§1)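 In mice, depression was induced with reserpine 4 mg/kg, and the compound was given s.c. at 4, 8 or 16 mg/kg. Controls received phosphate buffer alone. Awakening, finger contact, fear, head touch, autonomous movement, straight and eyelid closure were scored. Data are mean ± SD of 3 independent experiments.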

[7] = target: Cannabinoid receptor 1 (Homo sapiens, UniProt P21554); experiment: Inhibition of CB1 receptor (unknown origin) expressed in Flpin-CHO cells incubated for 10 mins by Eu-cAMP tracer based cAMP accumulation assay; format: functional, cell-based
[8] = tested on: Mus musculus; experiment: Antidepressant activity in ICR mouse model of reserpine-induced depression assessed as reduction in eyelid closure at 4 to 16 mg/kg, sc for 6 days followed by reserpine injection 2 hrs after last compound dose and measured after 2 hrs; format: functional, organism-based
Method in brief: as §1

[9] = target: Cannabinoid receptor 2 (Homo sapiens, UniProt P34972); experiment: Inhibition of CB2 receptor (unknown origin) expressed in Flpin-CHO cells at 10 uM incubated for 10 mins by Eu-cAMP tracer based cAMP accumulation assay relative to control
[10] = Cmax in Sprague-Dawley rat plasma at 10 mg/kg, iv measured over 1 to 300 mins post dose by LC-MS/MS analysis; format: ADME, organism-based; set-up: dose 10 mg/kg, route intravenous
[11] = species on record: Homo sapiens; experiment: Selectivity index, ratio of IC50 for inhibition of human recombinant FAAH to IC50 for inhibition of human recombinant MAGL
[12] = tested on: Mus musculus; experiment: Antidepressant activity in ICR mouse model of reserpine-induced depression assessed as reduction in finger contact at 4 to 16 mg/kg, sc for 6 days followed by reserpine injection 2 hrs after last compound dose and measured after 2 hrs; format: functional, organism-based
Method in brief: as §1

[13] = Tmax in Sprague-Dawley rat plasma at 10 mg/kg, ig measured over 1 to 300 mins post dose by LC-MS/MS analysis; format: ADME, organism-based; details: po
[14] = tested on: Mus musculus; experiment: Antidepressant activity in ICR mouse model of reserpine-induced depression assessed as reduction in head touch at 4 to 16 mg/kg, sc for 6 days followed by reserpine injection 2 hrs after last compound dose and measured after 2 hrs; format: functional, organism-based
Method in brief: as §1

[15] = AUC (0 to t) in Sprague-Dawley rat brain at 10 mg/kg, ig measured over 5 to 720 mins post dose by LC-MS/MS analysis; details: in vivo
[16] = Growth inhibition of mouse L929 cells at 20 uM incubated for 24 to 72 hrs relative to control; format: cell-based; details: read-out: GI
Method in brief: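 Mouse fibroblast L929 cells were exposed to the compound, including 20 μM, for 24, 48 and 72 h. Growth inhibition was read against control, from 3 independent experiments.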

[17] = Bioavailability (0 to infinity) in Sprague-Dawley rat plasma at 10 mg/kg, ig measured over 1 to 300 mins post dose by LC-MS/MS analysis
[18] = tested on: Mus musculus; experiment: Antidepressant activity in ICR mouse model of reserpine-induced depression assessed as immobility time at 5 mg/kg, ig by tail suspension test (reference value: 132.38 +/- 44.51 secs); format: functional
[19] = AUC (0 to infinity) in Sprague-Dawley rat plasma at 10 mg/kg, iv measured over 1 to 300 mins post dose by LC-MS/MS analysis; format: ADME, organism-based; set-up: dose 10 mg/kg, time infinity, route intravenous; details: in vivo
[20] = tested on: Mus musculus; experiment: Antidepressant activity in ICR mouse model of reserpine-induced depression assessed as reduction in straight scores at 4 to 16 mg/kg, sc for 6 days followed by reserpine injection 2 hrs after last compound dose and measured after 2 hrs; format: functional, organism-based
Method in brief: as §1

[21] = tested on: Mus musculus; experiment: Antidepressant activity in ICR mouse model of reserpine-induced depression assessed as reduction in awakening at 4 to 16 mg/kg, sc for 6 days followed by reserpine injection 2 hrs after last compound dose and measured after 2 hrs; format: functional, organism-based
Method in brief: as §1

[22] = Cmax in Sprague-Dawley rat brain at 10 mg/kg, ig measured over 5 to 720 mins post dose by LC-MS/MS analysis

Cannabinoid receptor 1, sequence (P21554 whole entry): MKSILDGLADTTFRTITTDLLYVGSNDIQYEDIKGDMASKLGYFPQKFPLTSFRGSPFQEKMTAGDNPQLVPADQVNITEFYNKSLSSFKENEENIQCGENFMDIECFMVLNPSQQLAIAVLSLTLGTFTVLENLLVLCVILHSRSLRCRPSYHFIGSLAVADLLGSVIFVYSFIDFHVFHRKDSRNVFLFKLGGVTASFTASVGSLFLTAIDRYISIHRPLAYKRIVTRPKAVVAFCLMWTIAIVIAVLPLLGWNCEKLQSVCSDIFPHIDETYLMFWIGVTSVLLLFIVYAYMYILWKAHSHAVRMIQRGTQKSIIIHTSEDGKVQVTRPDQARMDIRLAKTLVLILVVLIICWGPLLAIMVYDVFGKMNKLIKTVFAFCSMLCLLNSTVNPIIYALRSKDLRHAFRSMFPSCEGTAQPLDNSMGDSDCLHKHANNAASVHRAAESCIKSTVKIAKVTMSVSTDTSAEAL
Cannabinoid receptor 2, sequence (P34972 whole entry): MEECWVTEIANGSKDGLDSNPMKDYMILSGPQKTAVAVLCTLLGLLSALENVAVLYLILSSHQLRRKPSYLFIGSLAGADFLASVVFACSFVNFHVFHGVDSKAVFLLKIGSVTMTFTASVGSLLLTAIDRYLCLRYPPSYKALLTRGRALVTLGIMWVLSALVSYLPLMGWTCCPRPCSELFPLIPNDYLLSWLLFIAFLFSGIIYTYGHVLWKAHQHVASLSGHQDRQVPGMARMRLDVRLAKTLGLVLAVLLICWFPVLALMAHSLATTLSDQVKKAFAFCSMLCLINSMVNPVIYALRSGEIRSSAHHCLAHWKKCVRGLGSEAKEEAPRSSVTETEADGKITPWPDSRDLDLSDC

Tmax [1]: 40 min
AUC [2]: 3720.04 µg·min/L
IC50 [3]: 14.7 nM
AUC [4]: 17791.86 µg·min/L
bioavailability [5]: 12.2%
EC50 [7]: > 10000 nM
inhibition [9]: 20.4%
Cmax [10]: 5480 ng/mL
Ratio IC50 [11]: 6780
Tmax [13]: 34 min
AUCt [15]: 3582.71 µg·min/L
bioavailability [17]: 21.6%
AUC [19]: 82362.19 µg·min/L
Cmax [22]: 16.6 ng/mL
Structure (SMILES): O=C(Nc1cccc(Cl)c1)C1CCN(C(=O)c2ccc3ccccc3c2)CC1
Activity [6]: Active
Activity [8]: Active
Activity [12]: Active
Activity [14]: Active
inhibition at 20 µM [16]: 8.6%
Time [18]: 89.87 s
Activity [20]: Active
Activity [21]: Active
